Experiment [1] addresses T1, DNA topoisomerase 2-alpha (Homo sapiens, UniProt P11388). The experiment in a line: Inhibition of human topoisomerase-2 alpha expressed in baculovirus infected insect cells assessed as reduction in enzyme-meditaed supercoiled pRYG DNA substrate relaxation at 100 uM in presence of buffer containing DTT after 30 mins by agarose gel electrophoresis method. The method in brief:
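2U hTopoII on covalently closed negatively supercoiled pRYG plasmid, in 1% (v/v) DMSO. Commercial reaction buffer containing DTT. Etoposide, ICRF-187 and merbarone as controls. Agarose gel run without ethidium bromide separates supercoiled forms from relaxed topoisomers.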

The target of experiment [2] is T1, DNA topoisomerase 2-alpha. Kind of experiment: Inhibition of human topoisomerase-2 alpha expressed in baculovirus infected insect cells assessed as reduction in enzyme-meditaed supercoiled pRYG DNA substrate relaxation at 100 uM in presence of buffer containing 2-mercaptoethanol after 30 mins by agarose gel electrophoresis method. The method in brief: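 2U hTopoII on covalently closed negatively supercoiled pRYG plasmid, in 1% (v/v) DMSO. Home-made reaction buffer with 2-mercaptoethanol as reducing agent. Etoposide, ICRF-187 and merbarone as controls. Agarose gel run without ethidium bromide separates supercoiled substrate from relaxed topoisomers.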

For experiment [3], the target named is T1, DNA topoisomerase 2-alpha. The experiment in a line: Poison activity at human topoisomerase-2 alpha expressed in baculovirus infected insect cells assessed as stabilization of cleavage complex at 100 uM using pRYG DNA as substrate after 10 mins by ethidium bromide staining based agarose gel electrophoresis method. A digest of the protocol: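 Cleavage assay: 10U hTopoII on negatively supercoiled pRYG plasmid, in 1% (v/v) DMSO. Etoposide as positive control. Agarose gel run in the presence of ethidium bromide separates supercoiled substrate from linearized plasmid intermediate.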

Experiment [4] addresses T1, DNA topoisomerase 2-alpha. The experiment in a line: Inhibition of human topoisomerase-2 alpha expressed in baculovirus infected insect cells assessed as reduction in enzyme-meditaed supercoiled pRYG DNA substrate relaxation in presence of buffer containing DTT after 30 mins by agarose gel electrophoresis method. A digest of the protocol:
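hTopoII relaxation of supercoiled pRYG plasmid in commercial DTT-containing reaction buffer, with compounds at 10, 30 and 100. Gel bands quantified as percent inhibition. Three independent assays, mean + SEM.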

The target of experiment [5] is T1, DNA topoisomerase 2-alpha. Kind of experiment: Inhibition of human topoisomerase-2 alpha ATPase activity expressed in baculovirus infected insect cells assessed as disappearance of NADH at 10 uM using pBR322 DNA as substrate preincubated for 10 mins followed by ATP addition measured up to 35 mins by spectrophotometric based pyruvate kinase/lactate dehydrogenase coupled enzyme assay relative to control. A digest of the protocol:
(§1)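 hTopoII ATPase measured in an ATPase/pyruvate kinase/lactate dehydrogenase linked assay as decline of NADH absorbance at 340 nm. Activity expressed as percent of 1% DMSO control.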

Experiment [6] deals with T1, DNA topoisomerase 2-alpha. Kind of experiment: Inhibition of human topoisomerase-2 alpha ATPase activity expressed in baculovirus infected insect cells assessed as disappearance of NADH at 30 uM using pBR322 DNA as substrate preincubated for 10 mins followed by ATP addition measured up to 35 mins by spectrophotometric based pyruvate kinase/lactate dehydrogenase coupled enzyme assay relative to control. The method in brief:
as §1

The target in experiment [7] is T1, DNA topoisomerase 2-alpha. The experiment in a line: Inhibition of human topoisomerase-2 alpha ATPase activity expressed in baculovirus infected insect cells assessed as disappearance of NADH at 100 uM using pBR322 DNA as substrate preincubated for 10 mins followed by ATP addition measured up to 35 mins by spectrophotometric based pyruvate kinase/lactate dehydrogenase coupled enzyme assay relative to control. A digest of the protocol:
as §1

Experiment [8] relates to Escherichia coli. Kind of experiment: Inhibition of Escherichia coli DNA gyrase assessed as reduction in enzyme-mediated supercoiling activity at 100 uM using ladder of partially relaxed pBlueScript 2 KS+ DNA as substrate after 1 hr by agarose gel electrophoresis method. The method in brief:
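2.5U E. coli DNA gyrase acting on a ladder of partially relaxed forms as substrate, in 1% (v/v) DMSO. Agarose gel run without ethidium bromide separates the relaxed ladder from monomeric supercoiled product.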

Experiment [9] concerns Escherichia coli. The experiment in a line: Inhibition of Escherichia coli DNA topisomerase-1 assessed as reduction in enzyme-mediated relaxation of supercoiled pBlueScript 2 KS+ DNA substrate at 100 uM after 1 hr by agarose gel electrophoresis method. The method in brief: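 2.5U E. coli TopoI acting on supercoiled monomer substrate, in 1% (v/v) DMSO. Chloroquine and etoposide as controls. Agarose gel run without ethidium bromide separates supercoiled substrate from relaxed products.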

In experiment [10] the test system is Escherichia coli. Kind of experiment: Inhibition of Escherichia coli DNA topisomerase-1 assessed as reduction in enzyme-mediated unwinding activity at 100 uM using ladder of partially relaxed pBlueScript 2 KS+ DNA as substrate after 1 hr by agarose gel electrophoresis method. The method in brief:
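E. coli TopoI unwinding assay for intercalation: a ladder of partially relaxed forms as substrate, in 1% (v/v) DMSO. Chloroquine as control. Agarose gel run without ethidium bromide separates the ladder from relaxed products.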

Active and inactive are the calls of the source. The rule behind the calls is not given here.

T1 sequence (P11388 whole entry): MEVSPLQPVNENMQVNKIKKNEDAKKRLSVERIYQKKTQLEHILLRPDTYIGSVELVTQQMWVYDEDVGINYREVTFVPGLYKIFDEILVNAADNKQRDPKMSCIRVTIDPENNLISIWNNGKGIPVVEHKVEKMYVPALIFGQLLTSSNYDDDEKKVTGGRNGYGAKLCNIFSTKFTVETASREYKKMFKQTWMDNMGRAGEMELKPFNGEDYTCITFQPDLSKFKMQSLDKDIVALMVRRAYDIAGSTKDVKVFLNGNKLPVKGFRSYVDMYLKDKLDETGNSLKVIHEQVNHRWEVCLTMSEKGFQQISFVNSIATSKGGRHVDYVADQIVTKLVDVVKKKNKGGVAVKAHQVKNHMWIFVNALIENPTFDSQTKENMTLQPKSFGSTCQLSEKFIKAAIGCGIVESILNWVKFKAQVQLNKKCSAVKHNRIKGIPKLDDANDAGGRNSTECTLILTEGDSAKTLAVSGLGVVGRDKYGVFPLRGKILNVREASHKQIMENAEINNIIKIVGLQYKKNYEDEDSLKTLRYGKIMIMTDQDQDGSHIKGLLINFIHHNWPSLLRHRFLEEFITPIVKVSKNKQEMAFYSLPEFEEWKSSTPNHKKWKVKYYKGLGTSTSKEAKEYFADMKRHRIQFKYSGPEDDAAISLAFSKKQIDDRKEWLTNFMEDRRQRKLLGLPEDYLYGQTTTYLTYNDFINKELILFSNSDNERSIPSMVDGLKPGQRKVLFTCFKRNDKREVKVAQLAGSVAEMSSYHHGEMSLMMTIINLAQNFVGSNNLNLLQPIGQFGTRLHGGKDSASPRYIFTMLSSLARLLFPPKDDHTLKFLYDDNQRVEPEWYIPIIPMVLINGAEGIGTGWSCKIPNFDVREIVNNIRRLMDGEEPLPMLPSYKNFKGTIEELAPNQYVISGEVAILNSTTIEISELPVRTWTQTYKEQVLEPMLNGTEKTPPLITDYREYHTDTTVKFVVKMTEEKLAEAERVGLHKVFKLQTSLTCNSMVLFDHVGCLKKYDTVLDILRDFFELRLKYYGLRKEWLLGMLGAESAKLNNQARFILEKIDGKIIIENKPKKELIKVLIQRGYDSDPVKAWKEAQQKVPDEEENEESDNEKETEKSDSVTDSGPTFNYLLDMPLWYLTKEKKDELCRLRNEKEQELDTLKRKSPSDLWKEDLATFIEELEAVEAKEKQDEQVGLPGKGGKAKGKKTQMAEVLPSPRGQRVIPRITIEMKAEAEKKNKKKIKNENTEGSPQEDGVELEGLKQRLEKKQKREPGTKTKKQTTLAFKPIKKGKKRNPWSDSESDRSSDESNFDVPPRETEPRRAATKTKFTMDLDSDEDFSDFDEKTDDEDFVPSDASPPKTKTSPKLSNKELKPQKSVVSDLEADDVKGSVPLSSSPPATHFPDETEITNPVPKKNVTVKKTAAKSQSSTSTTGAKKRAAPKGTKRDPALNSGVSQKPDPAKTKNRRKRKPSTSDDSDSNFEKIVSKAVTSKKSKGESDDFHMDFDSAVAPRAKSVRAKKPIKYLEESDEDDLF

Regarding `C[C@@H](CN1CC(=O)NC(=O)C1)N1CC(=O)NC(=O)C1`, in experiment [1], the inhibition (in general, the percentage by which the read-out fell short of the control) is “Active”. Moreover, the inhibition entry in [2] was “inactive”.

For the molecule `COc1cc([C@@H]2c3cc4c(cc3[C@@H](O[C@@H]3O[C@@H]5CO[C@@H](C)O[C@H]5[C@H](O)[C@H]3O)[C@H]3COC(=O)[C@H]23)OCO4)cc(OC)c1O`, in [1], the inhibition result was “Active”. Further, the inhibition result in experiment [2] is “inactive”. For the same molecule, the outcome in [3] was Active.

In the case of `O=C1C(O)=C(C(c2ccc([N+](=O)[O-])cc2)c2c(O)c3ccccc3oc2=O)C(=O)c2ccccc21` (centres undefined), the inhibition result in experiment [1] and in [2] was “Active” in each case. Further, in experiment [4], the IC50 (as a rule, the point on the concentration scale where inhibition reaches its midpoint) lay within 10 to 30 µM. Moreover, in experiment [3], the outcome was inactive. The inhibition in [5] amounted to 34%; in experiment [6] it was 39%; in experiment [7], 61%. For the same molecule, the inhibition entry in the experiment with Escherichia coli [8], in the experiment with Escherichia coli [9] and in the experiment on Escherichia coli [10] was “inactive” each time.

For the molecule `O=C1C(O)=C(C(c2ccc(Br)cc2)c2c(O)c3ccccc3oc2=O)C(=O)c2ccccc21` (centres undefined), the inhibition entry in [1] and in experiment [2] was “Active” each time. For the same molecule, the IC50 in experiment [4] was in the range of 10 to 30 µM. Besides, the result in experiment [3] was inactive. The inhibition in [5] was 40%; in [6], 57%; in [7], 96%. The inhibition result in the experiment with Escherichia coli [8], in the experiment with Escherichia coli [9] and in the experiment with Escherichia coli [10] was “inactive” throughout.

As to `O=C1NC(=S)NC(=O)C1C(=O)Nc1ccccc1`, the inhibition result in experiment [1] was “Active”. For the same molecule, in experiment [2], the inhibition result was “inactive”.

As for `O=C1C(O)=C(C(c2ccc(F)cc2)c2c(O)c3ccccc3oc2=O)C(=O)c2ccccc21` (centres undefined), the inhibition result in experiment [1] and in experiment [2] was “Active” each time. Moreover, the IC50 in experiment [4] lay within 10 to 30 µM. In experiment [3], the result was inactive. The inhibition in experiment [5] is 67%; in experiment [6], 90%; in experiment [7], 94%. Besides, the inhibition entry in the experiment with Escherichia coli [8], in the experiment on Escherichia coli [9] and in the experiment on Escherichia coli [10] was “inactive” in each case.

For the molecule `O=C1C(O)=C(C(c2ccc(Cl)cc2)c2c(O)c3ccccc3oc2=O)C(=O)c2ccccc21` (centres undefined), the inhibition entry in [1] and in experiment [2] was “Active” each time. Further, the IC50 in [4] was in the range of 10 to 30 µM. For the same molecule, the outcome in experiment [3] was inactive. In addition, the inhibition is 61% in experiment [5], 78% in experiment [6] and 94% in experiment [7]. Also, the inhibition entry with Escherichia coli [8], in the experiment with Escherichia coli [9] and with Escherichia coli [10] was “inactive” throughout.

In the case of `O=C1C(O)=C(C(c2ccc3c(c2)OCO3)c2c(O)c3ccccc3oc2=O)C(=O)c2ccccc21` (centres undefined), the inhibition result in [1] and in [2] was “Active” throughout. For the same molecule, in experiment [4], the IC50 was 10 to 30 µM. In addition, the outcome in [3] was inactive. Also, the inhibition in [5] is 43%; in experiment [6], 67%; in [7] it was 94%. The inhibition entry with Escherichia coli [8], in the experiment on Escherichia coli [9] and in the experiment with Escherichia coli [10] was “inactive” throughout.

On to `O=C1C(O)=C(C(c2ccccc2F)c2c(O)c3ccccc3oc2=O)C(=O)c2ccccc21` (centres undefined), for which the inhibition result in [1] and in experiment [2] was “Active” throughout. In addition, the IC50 in experiment [4] was in the range of 10 to 30 µM. The result in [3] was inactive. Besides, the inhibition stood at 24% in experiment [5], 30% in [6] and 82% in [7]. For the same molecule, the inhibition result in the experiment with Escherichia coli [8], in the experiment with Escherichia coli [9] and with Escherichia coli [10] was “inactive” throughout.

`CCN(CC)CCCC(C)Nc1ccnc2cc(Cl)ccc12` (centres undefined): the inhibition entry with Escherichia coli [9] is “Active”.

Regarding `O=C1C(O)=C(C(c2ccccc2)c2c(O)c3ccccc3oc2=O)C(=O)c2ccccc21` (centres undefined), the inhibition result in experiment [1] and in [2] was “Active” each time. Moreover, in experiment [4], the IC50 is 10 to 30 µM. In addition, in experiment [3], the outcome was inactive. Besides, the inhibition came to 69% in experiment [5], 87% in [6] and 94% in experiment [7]. Further, the inhibition entry in the experiment on Escherichia coli [8], in the experiment on Escherichia coli [9] and with Escherichia coli [10] was “inactive” throughout.

In the case of `O=C(O)c1cn(C2CC2)c2cc(N3CCNCC3)c(F)cc2c1=O`, the inhibition result in the experiment with Escherichia coli [8] was “Active”.

These data come from ChEMBL document CHEMBL4000219, “Synthesis and biological evaluation of naphthoquinone-coumarin conjugates as topoisomerase II inhibitors” (Bioorg Med Chem Lett, 2017).
